Reference: paper PMC4474499 (Science Advances, 2015)
Entries after “also recorded” stand apart in the source; their conditions may differ. Non-standard residues stand in square brackets, D forms with d. No end group written: not given here. Pam3Cys = Cys carrying the Pam3 acyl chains of Pam3CSK4

B1: human TLR1 protein, purified extracellular domain (receptor, UniProt Q15399 25-580, looked up)
chain: SEFLVDRSKNGLIHVPKDLSQKTTILNISQNYISELWTSDILSLSKLRILIISHNRIQYLDISVFKFNQELEYLDLSHNKLVKISCHPTVNLKHLDLSFNAFDALPICKEFGNMSQLKFLGLSTTHLEKSSVLPIAHLNISKVLLVLGETYGEKEDPEGLQDFNTESLHIVFPTNKEFHFILDVSVKTVANLELSNIKCVLEDNKCSYFLSILAKLQTNPKLSNLTLNNIETTWNSFIRILQLVWHTTVWYFSISNVKLQGQLDFRDFDYSGTSLKALSIHQVVSDVFGFPQSYIYEIFSNMNIKNFTVSGTRMVHMLCPSKISPFLHLDFSNNLLTDTVFENCGHLTELETLILQMNQLKELSKIAEMTTQMKSLQQLDISQNSVSYDEKKGDCSWTKSLLSLNMSSNILTDTIFRCLPPRIKVLDLHSNKIKSIPKQVVKLEALQELNVAFNSLTDLPGCGSFSSLSVLIIDHNSVSHPSADFFQSCQKMRSIKAGDNPFQCTCELGEFVKNIDQVSSEVLEGWPDSYKCDYPESYRGTLLKDFHMSELSCNIT

What was measured:
human TLR2 = human TLR2 (Homo sapiens, UniProt O60603+Q15399); assay: SEAP reporter gene detection assay in HEK-Blue hTLR2 cells; assay type: cell-based
human TLR2, sequence (O60603 21-784): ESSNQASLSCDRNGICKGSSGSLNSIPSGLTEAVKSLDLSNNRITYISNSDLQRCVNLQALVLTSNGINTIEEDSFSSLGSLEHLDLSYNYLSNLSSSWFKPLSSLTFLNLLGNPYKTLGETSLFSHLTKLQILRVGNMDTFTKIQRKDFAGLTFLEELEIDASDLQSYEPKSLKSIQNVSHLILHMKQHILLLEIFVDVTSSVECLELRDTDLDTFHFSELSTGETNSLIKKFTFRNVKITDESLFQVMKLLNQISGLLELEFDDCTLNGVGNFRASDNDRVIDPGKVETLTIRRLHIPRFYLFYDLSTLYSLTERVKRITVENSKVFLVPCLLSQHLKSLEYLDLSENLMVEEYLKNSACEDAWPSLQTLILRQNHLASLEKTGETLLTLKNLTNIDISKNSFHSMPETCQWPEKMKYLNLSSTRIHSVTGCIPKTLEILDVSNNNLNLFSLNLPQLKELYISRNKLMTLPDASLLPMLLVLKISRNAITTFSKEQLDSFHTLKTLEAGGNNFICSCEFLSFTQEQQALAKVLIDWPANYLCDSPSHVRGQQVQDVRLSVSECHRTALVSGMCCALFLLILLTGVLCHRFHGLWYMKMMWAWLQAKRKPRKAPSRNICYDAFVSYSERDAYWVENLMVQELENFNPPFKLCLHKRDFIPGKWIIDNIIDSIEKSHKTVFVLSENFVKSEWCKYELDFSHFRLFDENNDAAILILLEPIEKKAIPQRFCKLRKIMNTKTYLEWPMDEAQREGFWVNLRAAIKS
human TLR2, sequence (Q15399 25-786): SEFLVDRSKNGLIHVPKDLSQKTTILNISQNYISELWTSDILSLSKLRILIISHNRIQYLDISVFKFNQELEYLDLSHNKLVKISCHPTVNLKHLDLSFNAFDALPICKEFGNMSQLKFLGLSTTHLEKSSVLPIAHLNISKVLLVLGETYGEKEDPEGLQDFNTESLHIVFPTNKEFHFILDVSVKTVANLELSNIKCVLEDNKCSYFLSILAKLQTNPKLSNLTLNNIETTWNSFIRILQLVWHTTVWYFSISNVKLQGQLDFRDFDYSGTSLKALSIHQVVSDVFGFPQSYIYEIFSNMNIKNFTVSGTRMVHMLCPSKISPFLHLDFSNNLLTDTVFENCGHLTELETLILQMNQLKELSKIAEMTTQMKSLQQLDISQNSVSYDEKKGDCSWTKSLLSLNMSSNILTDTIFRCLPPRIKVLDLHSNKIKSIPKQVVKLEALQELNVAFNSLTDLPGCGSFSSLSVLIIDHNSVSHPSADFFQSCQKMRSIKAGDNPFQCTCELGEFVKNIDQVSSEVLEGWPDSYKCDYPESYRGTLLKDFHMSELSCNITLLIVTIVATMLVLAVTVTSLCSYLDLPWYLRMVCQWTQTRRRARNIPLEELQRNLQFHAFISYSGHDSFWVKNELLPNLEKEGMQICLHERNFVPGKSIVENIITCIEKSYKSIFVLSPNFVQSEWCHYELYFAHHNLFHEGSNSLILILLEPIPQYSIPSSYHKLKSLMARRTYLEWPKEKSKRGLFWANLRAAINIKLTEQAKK
In short: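 HEK-Blue hTLR2 cells (SEAP reporter), 4 × 10^4/well, grown 24 h. Then 24 h in Opti-MEM/0.5% FBS with compounds at 0–50 μM or 0–100 μM. Pam3CSK4 (0–66 nM) used as reference agonist. Supernatant heat-treated 30 min at 65°C, cooled, mixed with SEAP buffer and CSPD substrate; luminescence read after 20 min.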

TLR1/2 complex = TLR1/2 complex (Homo sapiens, UniProt O60603+Q15399); assay: Fluorescence anisotropy competition with Rho-Pam3; assay type: binding; settings: up to 10 μM
TLR1/2 complex, sequence (O60603 21-588 limits assumed, one chain of several): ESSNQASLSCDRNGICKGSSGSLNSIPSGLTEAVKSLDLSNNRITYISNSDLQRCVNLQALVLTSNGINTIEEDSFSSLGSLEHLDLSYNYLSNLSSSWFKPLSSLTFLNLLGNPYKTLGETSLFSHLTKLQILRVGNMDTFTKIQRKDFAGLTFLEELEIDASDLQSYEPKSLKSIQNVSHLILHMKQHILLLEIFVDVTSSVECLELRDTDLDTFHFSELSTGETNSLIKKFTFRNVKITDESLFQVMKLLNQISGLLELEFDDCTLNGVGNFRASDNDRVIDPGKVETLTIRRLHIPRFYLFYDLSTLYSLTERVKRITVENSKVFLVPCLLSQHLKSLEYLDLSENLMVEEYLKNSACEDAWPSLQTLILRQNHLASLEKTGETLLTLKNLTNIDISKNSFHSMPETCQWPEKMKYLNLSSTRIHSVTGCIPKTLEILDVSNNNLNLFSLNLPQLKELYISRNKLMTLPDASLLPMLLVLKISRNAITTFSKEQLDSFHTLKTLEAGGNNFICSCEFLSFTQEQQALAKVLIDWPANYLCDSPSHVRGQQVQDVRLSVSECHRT
In short: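 Equal amounts of TLR1 and TLR2 (4 μl each of 10 μM stocks) added to Rho-Pam3CSK4 in PBS pH 7.4 and held 30 min. Serial test-compound concentrations then incubated with the complex 30 min at RT. Fluorescence anisotropy read at 25°C (ex 549/em 566 nm). An analog served as negative control; IC50 derived from the titration.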

NF-κB [1] = assay: U937 NF-κB–GFP reporter assay; assay type: cell-based, human; settings: 20 μM (GA even up to 100 μM), U937 cells
Raw 264.7 cells [2] = assay: In vitro NO activation assay for Raw 264.7 cells; assay type: cell-based, mouse; settings: Raw 264.7 macrophage cells, 1 µM CU-T12-9
In short: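 RAW 264.7 cells, 80,000/well, grown 24 h. Non-adherent cells removed; medium changed to unsupplemented RPMI 1640. Treated 24 h with test compound, or 66 nM (100 ng/ml) Pam3CSK4 as control. Supernatant reacted 15 min in the dark with 2,3-diaminonaphthalene in HCl, quenched with NaOH. Fluorescence read at ex 365/em 450 nm; nitrite calculated from a standard curve.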

NF-κB [3] = assay: Triptolide inhibition of CU-T12-9–induced SEAP signaling in HEK-Blue hTLR2 cells; assay type: cell-based, human
hTLR1 and hTLR2 = hTLR1 and hTLR2 (Homo sapiens, UniProt O60603+Q15399); assay: SEC-LS assay of TLR1/2 heterodimer formation; assay type: biochemical; settings: CU-T12-9 0 to 40 μM or Pam3CSK4 260 nM (400 ng/ml)
hTLR1 and hTLR2, sequence (O60603 21-588 limits assumed, one chain of several): as above
In short: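 Human TLR2 in PBS pH 7.4 preincubated 2 h at RT with test compound or Pam3CSK4. Equimolar hTLR1 then added (final about 10 μM each) for 2 h at 37°C. Both proteins were baculovirus/insect-cell products. Samples filtered (0.1 μm) and run on size-exclusion column in PBS at 1 ml/min. Detection by in-line multi-angle light scattering, refractive index and UV.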

Raw 264.7 cells [4] = assay: Quantitative RT-PCR of mRNA levels in Raw 264.7 macrophage cells; assay type: cell-based, mouse
In short: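 RAW 264.7 cells, 1 × 10^6/well, grown 24 h, then given fresh RPMI 1640. Exposed to test compound, or 33 nM (50 ng/ml) Pam3CSK4, for 0, 2, 8 or 24 h. Cells washed in cold PBS and frozen. Total RNA extracted (RNeasy) for qRT-PCR. Fold change calculated by ΔΔCt versus DMSO-treated cells, means ± SD.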

SEC-MALS = target: the molecule itself; assay: SEC-MALS
[5] = target: human TLR2 protein, purified extracellular domain (human, UniProt O60603 21-588); assay: fluorescence polarisation
human TLR2 protein, purified extracellular domain, sequence (O60603 21-588): as the sequence (O60603 21-588 limits assumed, one chain of several) above

[6] = target: B1; assay: fluorescence polarisation
[7] = target: TLR1/TLR2 complex (equimolar mixture of purified hTLR1 and hTLR2) (human, UniProt Q15399 25-580; O60603 21-588); assay: fluorescence polarisation
TLR1/TLR2 complex (equimolar mixture of purified hTLR1 and hTLR2), sequence (O60603 21-588, chain 2 of 2, one chain of several): as the sequence (O60603 21-588 limits assumed, one chain of several) above

CNc1ccc([N+](=O)[O-])cc1-n1cnc(-c2cccc([N+](=O)[O-])c2)c1 [Compound 10]
SEAP agonist activity (in words) (human TLR2; HEK-Blue hTLR2 cells, nitro group switched from R3 to R4): completely abolished activity

CNc1ccc([N+](=O)[O-])cc1-n1cnc(-c2ccc(C#N)cc2)c1 [Compound 11]
increase in potency relative to GA (factor) (human TLR2; replacement of –NO2 at R3): 10

CNc1ccc([N+](=O)[O-])cc1-n1cnc(-c2ccc(C(=O)O)cc2)c1 [Compound 19]
SEAP activity at 100 μM (human TLR2; 100 μM, HEK-Blue hTLR2 cells): inactive

CNc1ccc(C(F)(F)F)cc1-n1cnc(-c2ccc(C(F)(F)F)cc2)c1 [Compound 20]
decrease in potency compared with CU-T12-9 (human TLR2; –CF3 at R1): four times

CNc1ccc(C(=O)O)cc1-n1cnc(-c2ccc(C(F)(F)F)cc2)c1 [Compound T12-29]
inhibition of Rho-Pam3 binding to TLR1/TLR2 (TLR1/2 complex): no competitive binding; also recorded: negligible inhibition

CNc1ccc([N+](=O)[O-])cc1-n1cnc(-c2ccc([N+](=O)[O-])cc2)c1 [GA, N-methyl-4-nitro-2-(4-(4-nitrophenyl)-1H-imidazol-1-yl)aniline, reference compound]
NF-κB activation (NF-κB [1]): much lower NF-κB activation

CCOC(=O)C1=CCCC[C@H]1S(=O)(=O)Nc1ccc(F)cc1Cl [TAK-242, reference compound]
inhibition of CU-T12-9 induced NO activation (Raw 264.7 cells [2]): could not be influenced

CC(C)[C@]12O[C@H]1[C@@H]1O[C@]13[C@]1(O[C@H]1C[C@H]1C4=C(CC[C@@]13C)C(=O)OC4)[C@@H]2O [Triptolide]
inhibition of CU-T12-9–induced SEAP signaling (NF-κB [3]): efficiently inhibit

Pam3CSK4 [reference compound]
TLR1/2 heterodimer formation (hTLR1 and hTLR2): promoted TLR1/2 heterodimerization | time of highest TLR2 mRNA expression (Raw 264.7 cells [4]; 1 μM CU-T12-9 or 33 nM (50 ng/ml) Pam3CSK4, measured at 2, 8, 24 hours): 2 h | TNF mRNA expression (Raw 264.7 cells [4]; over time, maximal expression after 8 hours): increased | iNOS mRNA expression (Raw 264.7 cells [4]; over time, peaked at 24 hours): increased

B1
stoichiometry N (SEC-MALS): 2

[Pam3Cys]SKKKK (also: rhodamine label, site not given here) [rhodamine-labeled Pam3CSK4]
Kd [5]: 125 ± 3.43 nM | Kd [6]: 41.6 ± 2.36 nM | Kd [7]: 35 ± 1.98 nM
